What was measured:
[1] = The antiviral activity against HIV-1 in human peripheral blood mononuclear (PBM) cells expressed as inhibitory concentration; type: functional
Summary of the method: (§1)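 PHA-stimulated human PBM cells infected with HIV-1 strain LAV-1 (about 63 000 dpm RT activity per 10^7 cells/10 mL medium), then drug added to duplicate or triplicate cultures. Incubated at 37 °C in 5% CO2 for 6 days. Supernatant RT activity measured on pelleted virus with (rA)n·(dT)12-18 template-primer, expressed as dpm/mL. EC50 taken from median-effect plot of dose-effect data.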

[2] = The antiviral activity against HIV-1 in human peripheral blood mononuclear (PBM) cells expressed as median effective concentration; type: functional; settings: read-out: ED50 (the source's name); summary of the method: as §1

Row | IC50 [1] [µM] | EC50 [2] [µM] | Compound
1 | > 100 | 53.9 | OCC1CCC(n2cnc3c(S)ncnc32)O1 (centres undefined)
2 | > 100 | 0.62 | Nc1ncnc2c1ncn2[C@H]1CC[C@@H](CO)O1
3 | > 100 | 2.3 | CN(C)c1ncnc2c1ncn2C1CCC(CO)O1 (centres undefined)
4 | > 100 | 0.26 | CNc1ncnc2c1ncn2C1CCC(CO)O1 (centres undefined)
5 | > 100 | 3.6 | CSc1ncnc2c1ncn2C1CCC(CO)O1 (centres undefined)
6 | > 100 | 2.1 | OC[C@@H]1CC[C@H](n2cnc3c(Cl)ncnc32)O1
7 | > 100 | > 100 | OC[C@@H]1CC[C@H](n2cnc3cncnc32)O1
8 | > 100 | 4.3 | CNc1ncnc2c1ncn2C1OC(CO)CC1F (centres undefined)
9 | > 100 | 5.2 | CCNc1ncnc2c1ncn2C1CCC(CO)O1 (centres undefined)
10 | 10 | > 100 | OCC1CCC(n2cnc3c(NCc4ccccc4)ncnc32)O1 (centres undefined)
11 | > 100 | 0.88 | Nc1nc(O)c2ncn([C@H]3CC[C@@H](CO)O3)c2n1
12 | > 100 | 5.5 | O=c1[nH]cnc2c1ncn2[C@H]1CC[C@@H](CO)O1 [DIDANOSINE]

Source: ChEMBL document CHEMBL1124783, “Synthesis and structure-activity relationships of 6-substituted 2',3'-dideoxypurine nucleosides as potential anti-human immunodeficiency virus agents” (J Med Chem, 1990)
